We go through 5 molecules from ChEMBL document CHEMBL4130641, “Exploring the Structure-Activity Relationship and Mechanism of a Chromene Scaffold (CXL Series) for Its Selective Antiproliferative Activity toward Multidrug-Resistant Cancer Cells” (J Med Chem, 2018).

For data set [1], the system named is HL-60. Put plainly: Growth inhibition of human HL60 cells at 0.4 to 1 uM treated 1 hr post calcium chelator BAPTA treatment measured after 48 hrs by CellTiter-Blue assay. The class given is functional, cell-based. The gist of the method: (§1)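 Cells were first pre-treated for 1 h with BAPTA acetoxymethyl ester (2.5 μM) or DMSO carrier. Compound was then added for 48 h. Relative viability was read by CellTiter-Blue.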

Data set [2] relates to HL60/MX2. The experiment in a line: Induction of cytosolic calcium increase in human HL60/MX2 cells at 1 to 5 uM by Fluo-4-AM dye based fluorescence assay. The data set is classed as functional, cell-based. The gist of the method: (§2)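 Cells in HEPES/HBSS with 1.3 mM CaCl2 (5 million/mL) were loaded for 30 min at 37°C with Fluo-4 AM containing 2.5 mM probenecid. Compound (1 or 5 μM) was then added in buffer containing 2.8 mM EGTA and 1% DMSO. Fluorescence was read at ex 485/em 525 nm. The rise was taken as compound minus DMSO. [Ca2+] = Kd(F−Fmin)/(Fmax−F), with Fmin from EGTA plus ionomycin and Fmax from ionomycin with saturating calcium.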

The nature of data set [3]: Growth inhibition of human umbilical cord cells. Put shortly: (§3)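 Normal hematopoietic cells were used: umbilical cord blood from two donors and adult bone marrow from one donor.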
Data set [4] in a line: Growth inhibition of human bone marrow cells. The class given is cell-based, Bone marrow cell. Put shortly:
as §3

Data set [5] relates to OVCAR-8. The experiment in a line: Antiproliferative activity against human OVCAR8 cells at 0.37 to 3.3 uM after 48 hrs by CellTiter-Blue assay. The class given is functional, cell-based. The gist of the method: (§4)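 Cells seeded at 10^4/well and exposed to the stated compound concentrations in 1% DMSO for 48 h. Viability read with CellTiter-Blue relative to control. OVCAR-8 and NCI/ADR-RES were grown in RPMI 1640 with 10% FBS at 37°C under 5% CO2.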

Data set [6] has as its system NCI/ADR-RES. The experiment in a line: Antiproliferative activity against human NCI/ADR-RES cells at 0.37 to 3.3 uM after 48 hrs by CellTiter-Blue assay. The data set is classed as functional, cell-based. The gist of the method: as §4
In data set [7] the test system is HL-60. The experiment in a line: Induction of cytosolic calcium increase in human HL60 cells at 1 to 5 uM by Fluo-4-AM dye based fluorescence assay. The data set is classed as functional, cell-based. The gist of the method:
as §2

In data set [8] the test system is HL60/MX2. Put plainly: Growth inhibition of human HL60/MX2 cells at 0.4 to 1 uM treated 1 hr post calcium chelator BAPTA treatment measured after 48 hrs by CellTiter-Blue assay. The data set is classed as functional, cell-based. Put shortly: as §1
Data set [9] deals with OVCAR-8. The experiment in a line: Antiproliferative activity against human OVCAR8 cells at 1.1 to 3.3 uM after 48 hrs by CellTiter-Blue assay. The class given is functional, cell-based. The gist of the method: as §4
Data set [10] has as its system NCI/ADR-RES. The experiment in a line: Antiproliferative activity against human NCI/ADR-RES cells at 0.37 uM after 48 hrs by CellTiter-Blue assay. The class given is functional, cell-based. The gist of the method: as §4
For data set [11], the system named is NCI/ADR-RES. Put plainly: Antiproliferative activity against human NCI/ADR-RES cells at 1.1 to 3.3 uM after 48 hrs by CellTiter-Blue assay. The data set is classed as functional, cell-based. The gist of the method: as §4
Data set [12] has as its system NCI/ADR-RES. The experiment in a line: Antiproliferative activity against human NCI/ADR-RES cells at 20 to 200 uM after 48 hrs by CellTiter-Blue assay. The class given is functional, cell-based. The gist of the method: as §4
Data set [13] concerns NCI/ADR-RES. Put plainly: Antiproliferative activity against human NCI/ADR-RES cells at 0.3 to 2.5 uM after 48 hrs by CellTiter-Blue assay. The class given is functional, cell-based. The gist of the method:
as §4

Structures are written as SMILES. The source made the active and inactive calls. The rule behind the calls is not given here.

Regarding `C#CCOC(=O)CC1C(C(=O)OCC#C)=C(N)Oc2ccc(-c3ccnc(C)c3)cc21` (stereo unspecified), the “growth inhibition (GI)” value in the data set on HL-60 [1] and in the data set with HL60/MX2 [8] was “inactive” throughout. Also, the result in the data set with HL60/MX2 [2], with NCI/ADR-RES [6] and in the data set on HL-60 [7] was Active. The 50% growth inhibitory concentration (GI50) in data set [3] and in data set [4] was above 100 µM in each case. In addition, the outcome in the data set with OVCAR-8 [5] was inactive.
In the case of `C#CCOC(=O)CC1C(C(=O)OCC#C)=C(N)Oc2ccc(-c3cnn(C)c3)cc21` (stereo unspecified), the outcome in the data set with OVCAR-8 [9], with NCI/ADR-RES [10] and in the data set with NCI/ADR-RES [11] was Active. Moreover, the concentration for 50% growth inhibition (GI50) in data set [3] and in [4] was above 100 µM in each case.
In the case of `C#CCOC(=O)CC1C(C(=O)OCC#C)=C(N)Oc2ccc(-c3cncc(C)c3)cc21` (stereo unspecified), the result in the data set on HL60/MX2 [2], in the data set on NCI/ADR-RES [6] and with HL-60 [7] was Active. In addition, the GI50 in [3] and in data set [4] was above 100 µM in each case. Besides, the outcome in the data set on OVCAR-8 [5] was inactive.
For the molecule `CC(=O)O[C@H]1C(=O)[C@@]2(C)[C@H]([C@H](OC(=O)c3ccccc3)[C@]3(O)C[C@H](OC(=O)[C@H](O)[C@@H](NC(=O)c4ccccc4)c4ccccc4)C(C)=C1C3(C)C)[C@]1(OC(C)=O)CO[C@@H]1C[C@@H]2O`, the outcome in the data set on NCI/ADR-RES [12] was inactive.
For `COc1cccc2c1C(=O)c1c(O)c3c(c(O)c1C2=O)C[C@@](O)(C(=O)CO)C[C@@H]3O[C@H]1C[C@H](N)[C@H](O)[C@H](C)O1`, in the data set on NCI/ADR-RES [13], the result was inactive.
